Compound activity (PubChem)
Shown are actives, neighbours in structure and some others; about 2.6% of the full set was active somewhere.
SENP6 inh – blocks the human protease SENP6. Q9GZR1. Recombinant SENP6 catalytic domain, aminoluciferin luminescence. inhibition, % at 10 µM. 330,000 compounds, 1.8% hits. AID 2599;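 active = inhibition above about 50% at the single tested dose, limit read from the data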;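 note: plate controls were DMSO wells with enzyme for no effect and DMSO wells lacking enzyme for full effect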
Target sequence (Q9GZR1 628-1112 limits assumed): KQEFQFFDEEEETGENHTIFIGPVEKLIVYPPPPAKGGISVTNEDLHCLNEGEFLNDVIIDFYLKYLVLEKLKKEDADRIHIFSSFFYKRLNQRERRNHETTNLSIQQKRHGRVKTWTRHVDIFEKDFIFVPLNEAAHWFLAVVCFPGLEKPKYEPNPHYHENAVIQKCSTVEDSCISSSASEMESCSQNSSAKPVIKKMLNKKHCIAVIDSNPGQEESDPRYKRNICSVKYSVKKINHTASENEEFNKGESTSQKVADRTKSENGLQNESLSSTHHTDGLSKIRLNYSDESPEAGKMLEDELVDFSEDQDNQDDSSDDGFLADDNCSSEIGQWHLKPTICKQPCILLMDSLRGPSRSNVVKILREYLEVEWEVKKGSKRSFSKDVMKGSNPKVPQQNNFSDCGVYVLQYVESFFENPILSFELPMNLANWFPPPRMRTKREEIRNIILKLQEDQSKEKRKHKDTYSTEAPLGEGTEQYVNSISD
SENP7 block – blocks the human protease SENP7. inhibition, % at 5 µM. 330,000 compounds, 1.5% hits. recombinant SENP7, Z-RLRGG-aminoluciferin luminescence, 40 min;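 active = inhibition above about 50% at the single test dose, limit read from the data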;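 note: plate controls were DMSO with enzyme for no effect and no enzyme buffer wells for full effect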
SENP8 block-1 – blocks human SENP8 cleavage of Nedd8 substrate; Q96LD8; recombinant SENP8, Nedd8 substrate fluorescence; inhibition, % at 20 µM; 360,000 compounds, 0.64% hits; AID 602440; in the data active = inhibition mostly above about 40%, no sharp cut-off; inactive = mostly below about 27%
Platelet DG rel – modulates dense granule release in human platelets. human platelet-rich plasma, SFLLRN dense granule ATP release, luminescence. inhibition, %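 (compounds screened at 7.5 µM in platelet-rich plasma)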. 300,000 compounds, 0.22% hits. AID 1663;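 active = mean replicate score, as percent of positive control, at or above 50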
SENP8 block-2 – SENP8 protease inhibition. Q96LD8. purified SENP8, Z-RLRGG-aminoluciferin cleavage, luminescence. inhibition, % at 10 µM. 330,000 compounds, 1.2% hits; in the data active = inhibition above about 50%
SENP1 inh – SENP1 (human) catalytic domain inhibition; 360,000 compounds, 0.21% hits; Q9P0U3; recombinant SENP1 catalytic domain, CyPet-SUMO1-YPet FRET cleavage; inhibition, % at 10 µM;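 active = inhibition at least 30% at 10 µM, raw YFP signal under a set limit, fluorescence ratio 0.5 to 1.5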;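 note: 0% = enzyme with DMSO and 100% = no enzyme wells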
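material = recombinant human SENP1 catalytic domain, His6-tagged | quantity = 20 pM enzyme | reagent = 25 nM SUMO1 FRET substrate | compound dosing = 10 µM single point, 0.5% DMSO | timing = 50 min enzyme reaction, room temperature, light-protected | detection = FRET, CFP and YFP emission | control set = no-enzyme low, enzyme-DMSO high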
SENP8 inh conf – confirmation of human SENP8 protease inhibitors | shares compounds with SENP8 block-1 | purified SENP8, Nedd8-AMC/pro-Nedd8 cleavage fluorescence, 30 min | inhibition, % at 25 µM | 1,400 compounds, 15% hits | AID 624319; in the data active = inhibition mostly above about 39%, no sharp cut-off; inactive = mostly below about 34%
* hit, by the source's call; / = no result given.

SMILES	SENP6 inh	SENP7 block	SENP8 block-1	Platelet DG rel	SENP8 block-2	SENP1 inh	SENP8 inh conf
CN(C)c1cc[n+](/C(C(=S)Nc2ccc(SC(F)F)cc2)=C(/[O-])c2ccccc2)cc1	-11.3	11.3	43.5*	-14.5	1.1	1.2	23.4
c1coc(-c2nnc(-c3cccs3)o2)c1	3.2	15.6	-230.2	-2.7	-7.1	1.3	/
CCOC(=O)Cn1cc(C#N)c(=O)[nH]c1=O	-19.4	0.9	-21.2	18.5	4.5	-12.9	/
CC(NC(=O)c1ccc(Cn2cc([N+](=O)[O-])cn2)o1)c1ccccc1 (stereo not given)	0.9	6.3	49.6*	-2.4	3.3	0.9	15.6
O=C(Nc1ccc([N+](=O)[O-])cc1)c1cncc(Br)c1	0.4	-1.3	21.9	3.0	4.6	0.8	/
O=C(CCCCCNC(=O)N1CCn2c1nc1ccccc12)N[C@H](C(=O)O)c1ccccc1	2.0	3.0	52.4*	2.2	2.0	3.5	20.3
Cc1[nH]n(-c2ccc([N+](=O)[O-])cc2)c(=O)c1C=NCCc1c(C)[nH]c2ccccc12	7.3	13.6	42.3*	5.9	9.4	3.9	-9.9
CC1=NN(c2ccccc2)C(=O)C1C(=O)c1cc([N+](=O)[O-])cc([N+](=O)[O-])c1 (stereo not given)	17.0	-9.7	51.1*	11.1	-5.8	1.9	-5.4
CC(C)(C)c1ccc(OCc2ccc(C(=O)NN)o2)cc1	-4.3	-1.6	-1.5	-2.8	2.1	2.7	/
CCN(c1ccccc1)S(=O)(=O)c1cc(NC(=O)CN2CCN(C)CC2)ccc1Cl	-17.4	-6.7	16.6	/	-20.8	-1.8	/
Cc1ccc(Nc2nnc(SCC3CCCCO3)s2)cc1 (stereo not given)	-9.6	-13.1	5.9	-5.6	-15.3	0.9	/
COc1cc(/C=C/c2nc3ccccc3c(=O)[nH]2)cc(OC)c1OC	-13.4	-2.6	-295.6	-0.8	14.7	4.4	/
O=[N+]([O-])c1cc(F)c2cccnc2c1O	7.0	10.0	52.0*	-6.2	-3.0	3.7	92.5*
COC(=O)c1ccccc1NC(=O)CSc1nnc(C(C)NC(=O)c2ccc(Cl)cc2Cl)n1C (stereo not given)	-4.8	-0.5	7.4	8.6	-3.4	1.9	/
CC(C)(C)OC(=O)NCCCCCNC(=O)c1nc[nH]c1C(=O)N1CCc2ccccc2C1	-4.6	-6.8	47.9*	/	-14.4	0.0	56.8*
COc1ccc(-n2c(=S)[nH]c3cc(C(=O)NCc4ccccc4OC)ccc3c2=O)c(OC)c1	-10.8	-2.5	15.0	16.0	-10.5	2.3	/
C=CC[C@]12C[C@@H](OC)C(=O)C=C1O[C@@H](c1ccc(OC)c(OC)c1)[C@H]2C	-2.8	-2.2	41.5*	0.0	4.2	-1.9	11.4
CCCC(=O)n1nc(-c2cccnc2)nc1NCc1ccc(OC)cc1	/	/	2.9	0.0	/	1.1	/
O=[N+]([O-])c1ccc(N/N=C2\CC3CC=CC23)c([N+](=O)[O-])c1 (stereo not given)	-10.8	4.3	40.1*	-0.4	-2.4	2.9	19.2
COc1ccc(Cc2nnc(SCC(=O)N3CCc4ccccc4C3)o2)cc1	-11.6	-10.4	39.3*	13.6	0.0	-1.9	76.1*
CSCCC(NS(=O)(=O)c1ccc2c(c1)oc(=O)n2C)C(=O)NCc1ccc(C)cc1 (stereo not given)	-2.5	7.6	34.5	0.2	-2.1	0.7	/
N/C(=N\OC(=O)c1ccccc1[N+](=O)[O-])c1cccnc1	-9.6	-4.7	24.7	6.3	-4.6	-36.8	/
Cc1noc(C)c1CSCC(=O)NC1=NCCS1	-9.0	7.9	-2.1	-0.7	5.4	-8.7	/
O=C(CSc1nc2cc(Cl)ccc2s1)NCc1ccc2c(c1)OCO2	-2.2	13.2	44.5*	-1.0	2.3	-1.0	31.9
O=C(NC1CCCCC1)c1cc(S(=O)(=O)N2CCOCC2)c(Cl)cc1Cl	-23.5	-8.6	5.5	9.4	-8.8	0.6	/
SMILES	SENP6 inh	SENP7 block	SENP8 block-1	Platelet DG rel	SENP8 block-2	SENP1 inh	SENP8 inh conf
Cc1cccc(OCC(=O)NC(C)C(=O)N/N=C/c2c(OCc3ccccc3)ccc3ccccc23)c1 (stereo not given)	-4.7	7.7	-48.3	3.1	-2.7	2.3	/
Cn1c(=O)n(Cc2ccccc2)c(=O)c2c1nc1n2CCCN1C1CCCCC1	-14.2	-3.5	44.7*	2.7	1.9	1.6	10.1
COCC(=O)Nc1ccc(OCc2ccccc2)cc1	29.9	39.1	14.5	-7.7	15.6	1.8	/
CCCC1CCC(=NNC(=O)CNc2ccc(OC)cc2)CC1 (stereo not given)	-6.7	-0.1	59.2*	-1.9	0.0	3.4	13.0
CN(c1ccc(OCc2ccc([N+](=O)[O-])cc2)cc1)S(=O)(=O)c1ccccc1	-15.0	11.5	22.1	0.4	-0.8	1.2	/
O=[N+]([O-])c1cc(C(F)(F)F)cc([N+](=O)[O-])c1N1CCN(S(=O)(=O)c2ccccc2)CC1	-5.9	0.4	40.4*	0.5	-4.2	3.8	10.4
O=C1CN(C(=O)COC(=O)c2cccs2)c2ccccc2N1	-2.1	2.2	-11.8	/	-4.1	-6.8	/
O=C(Nc1ccccc1)c1cc(C2CCCCN2S(=O)(=O)c2ccc(F)cc2F)on1 (stereo not given)	/	/	11.0	/	/	-0.7	/
COC(=O)c1nnn(CC(=O)NC(=O)Nc2c(C)cccc2C)c1C(=O)OC	-3.6	3.9	23.1	-0.1	2.8	2.6	/
CC1(C)OC(c2ccccc2)=C/C(=C/C=N/NC(=O)c2ccncc2)O1	-14.0	-5.0	41.4*	-10.3	-0.1	3.2	24.5
O=C(Nc1ccccc1)c1ccc(Nc2c([N+](=O)[O-])cc([N+](=O)[O-])c3ccccc23)cc1	9.4	-4.0	55.6*	-3.1	-5.1	12.8	30.9
CN(C)c1cccc2c1c(NC(=O)c1ccc(F)cc1)nn2C	-0.2	7.7	55.4*	-12.6	8.3	-1.4	14.6
CCOC(=O)N1CCN(C(=O)COC(=O)CNC(=O)c2ccc(C)cc2)CC1	-8.4	2.1	42.9*	-2.5	9.0	0.8	21.1
COc1ccc2c(c1)C(=O)N(c1ccccc1OC)C(=O)C2	-2.7	-17.4	69.4*	-2.1	-0.8	7.7	38.2*
COc1ccc(/C=C2\SC(=S)N(CCC(=O)N3CCOCC3)C2=O)cc1	-17.2	-13.2	18.7	-35.1	-20.3	-21.1	/
CC(C)[C@@H](C(=O)NC1CC1)N1C(=O)N2CCc3c([nH]c4ccccc34)[C@@]2(C)C1=O	-0.4	-2.2	51.1*	15.7	1.3	-2.2	6.5
CCOC(=O)c1ccc(-n2c(CN3CCN(CC)CC3)nc3ccc([N+](=O)[O-])cc3c2=O)cc1	4.5	7.6	41.1*	-8.2	8.6	-4.9	15.0
O=c1c2ccccc2c(C=NCc2ccccn2)c(O)n1-c1ccccc1	16.9	-10.4	25.8*	-1.8	-4.5	-5.8	-14.5
